Calls of active or inactive are those of the source. No cut-off for these calls is given here.
Each compound was assayed on Neuronal cell line (assay: Cytotoxicity against human neuronal progenitor cells assessed as cell viability at 25 uM). Conditions: not given.
Format: cell-based
`O=C(N/N=C/c1ccc[nH]1)C1CC1(c1ccc(OC(F)(F)F)cc1)c1ccc(OC(F)(F)F)cc1` (stereo unspecified) was tested, and the Activity was “Non-Toxic”.

Each compound was assayed on Human alphaherpesvirus 1 (assay: Antiviral activity against Herpes simplex virus 1 infected in neuronal progenitor cells assessed as decrease in fluorescent cells). Conditions: Human alphaherpesvirus 1, Neuronal cell line.
Format: functional, organism-based
For `O=C(N/N=C/c1ccc[nH]1)C1CC1(c1ccc(OC(F)(F)F)cc1)c1ccc(OC(F)(F)F)cc1` (stereo unspecified), the IC50 was 14.1 µM. `Nc1nc2c(ncn2COCCO)c(=O)[nH]1` [ACYCLOVIR] was tested, and the IC50 was 27.4 µM.

Each compound was assayed on Human alphaherpesvirus 1 (assay: Antiviral activity against recombinant EGFP/RFP expressing Herpes simplex virus 1 KOS infected in iPSC-neurons assessed as decrease in proportion of fluorescent cells compound added 2 hr post infection incubated for 48 hrs by flow cytometry analysis). Conditions: Induced pluripotent stem cell-derived neuron.
Format: functional, organism-based
Procedure, shortened: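 iPSC-derived neurons infected with recombinant HSV-1 derived from strain KOS, expressing EGFP from the early ICP0 promoter and monomeric RFP from the glycoprotein C promoter. Infection was scored as the proportion of fluorescent cells. Controls were uninfected cells, virus alone, and virus with acyclovir as positive control. The protocol follows the group's earlier procedure.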
`O=C(N/N=C/C1CCCCC1)C1CC1(c1ccccc1)c1ccccc1` (stereo unspecified) was tested, and the Activity was “Active”. In the case of `O=C(N/N=C/c1ccc(Br)cc1)C1CC1(c1ccccc1)c1ccccc1` (stereo unspecified), the Activity is reported as “inactive”. With `O=C(N/N=C/c1ccccc1Cl)C1CC1(c1ccccc1)c1ccccc1` (stereo unspecified) the Activity was “Active”. `O=C(N/N=C/c1ccc(F)cc1F)C1CC1(c1ccccc1)c1ccccc1` (stereo unspecified) was tested, and the Activity was “inactive”. For `O=C(N/N=C1/CCCc2ccccc21)C1CC1(c1ccccc1)c1ccccc1` (stereo unspecified), the Activity was “inactive”. In the case of `O=C(N/N=C/c1ncc[nH]1)C1CC1(c1ccccc1)c1ccccc1` (stereo unspecified), the Activity is reported as “inactive”. `O=C(N/N=C/c1ccccn1)C1CC1(c1ccccc1)c1ccccc1` (stereo unspecified) was tested, and the Activity was “Active”. With `O=C(N/N=C/c1ccc(Br)o1)C1CC1(c1ccccc1)c1ccccc1` (stereo unspecified) the Activity was “inactive”. In the case of `O=C(N/N=C/c1ccccn1)C1CC1(c1ccc(OC(F)(F)F)cc1)c1ccc(OC(F)(F)F)cc1` (stereo unspecified), the Activity is reported as “Active”. In the case of `O=C(N/N=C/c1ccc[nH]1)C1CC1(c1ccccc1)c1ccccc1` (stereo unspecified), the Activity is reported as “Active”. With `CN(C)c1ccc(/C=N/NC(=O)C2CC2(c2ccccc2)c2ccccc2)cc1` (stereo unspecified) the Activity was “inactive”. With `O=C(N/N=C/c1cccnc1)C1CC1(c1ccccc1)c1ccccc1` (stereo unspecified) the Activity was “inactive”. `O=C(N/N=C/c1ccc2c(c1)OCO2)C1CC1(c1ccccc1)c1ccccc1` (stereo unspecified) was tested, and the Activity was “Active”. `O=C(N/N=C/c1ccco1)C1CC1(c1ccccc1)c1ccccc1` (stereo unspecified) was tested, and the Activity was “Active”. `O=C(N/N=C/c1ccc([N+](=O)[O-])cc1)C1CC1(c1ccccc1)c1ccccc1` (stereo unspecified) was tested, and the Activity was “inactive”. For `O=C(N/N=C/c1ccc[nH]1)C1CC1(c1ccc(OC(F)(F)F)cc1)c1ccc(OC(F)(F)F)cc1` (stereo unspecified), the Activity was “Active”. With `O=C(N/N=C/c1c[nH]c2ccccc12)C1CC1(c1ccccc1)c1ccccc1` (stereo unspecified) the Activity was “Active”. `O=C(N/N=C/c1c[nH]cn1)C1CC1(c1ccccc1)c1ccccc1` (stereo unspecified) was tested, and the Activity was “inactive”. For `COc1cc(/C=N/NC(=O)C2CC2(c2ccccc2)c2ccccc2)cc(OC)c1OC` (stereo unspecified), the Activity was “Active”. `O=C(N/N=C/c1cccs1)C1CC1(c1ccccc1)c1ccccc1` (stereo unspecified) was tested, and the Activity was “Active”. With `Nc1nc2c(ncn2COCCO)c(=O)[nH]1` [ACYCLOVIR] the Activity was “Active”. For `COc1cc(/C=N/NC(=O)C2CC2(c2ccccc2)c2ccccc2)ccc1O` (stereo unspecified), the Activity was “inactive”.

What follows are compounds tested on Human alphaherpesvirus 1 (assay: Potency index, ratio of acyclovir IC50 to compound IC50 for antiviral activity against HSV-1 infected in neuronal progenitor cells). Conditions: not given.
Format: functional, Neuronal cell line
In the case of `O=C(N/N=C/c1ccc[nH]1)C1CC1(c1ccc(OC(F)(F)F)cc1)c1ccc(OC(F)(F)F)cc1` (stereo unspecified), the “Ratio IC50” value is reported as 2.
